According to ChEMBL document CHEMBL5678802, “Small-molecule p21-activated kinase inhibitor PF-3758309 is a potent inhibitor of oncogenic signaling and tumor growth” (Proc Natl Acad Sci U S A, 2010):
Activity calls are given as the source filed them. The calls are words filed in the database; no cut-off is given here.

Legend:
[1] = system: RKO; experiment: Antiproliferative activity against human RKO cells assessed as inhibition of cell proliferation incubated for 3 days by CellTiter-Glo Luminescent Cell Viability Assay; type: functional, cell-based; details: 72 h
Method in brief: (§1)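 Cells of each line were plated in 384-well plates on day 1 and exposed to compound from day 2 for 3 days. On day 5 all medium was aspirated. Viable cell number was read by CellTiter-Glo luminescence, which quantifies cellular ATP.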

[2] = system: NCI-H1838; experiment: Antiproliferative activity against human NCI-H1838 cells assessed as inhibition of cell proliferation incubated for 3 days by CellTiter-Glo Luminescent Cell Viability Assay; type: functional, cell-based; details: NCI-H1838, 72 h; method in brief: as §1
[3] = system: NCI-H226; experiment: Antiproliferative activity against human NCI-H226 cells assessed as inhibition of cell proliferation incubated for 3 days by CellTiter-Glo Luminescent Cell Viability Assay; type: functional, cell-based; details: NCI-H226, 72 h; method in brief: as §1
[4] = system: NCI-H358; experiment: Antiproliferative activity against human NCI-H358 cells assessed as inhibition of cell proliferation incubated for 3 days by CellTiter-Glo Luminescent Cell Viability Assay; type: functional, cell-based; details: NCI-H358, 72 h; method in brief: as §1
[5] = system: PANC-08-13; experiment: Antiproliferative activity against human PANC-08-13 cells assessed as inhibition of cell proliferation incubated for 3 days by CellTiter-Glo Luminescent Cell Viability Assay; type: functional, cell-based; details: PANC-08-13, 72 h; method in brief: as §1
[6] = system: NCI-H1299; experiment: Inhibition of anchorage independent cell growth in human NCI-H1299 cells incubated for 6 days by Alamar blue reagent based fluorescence plate reader analysis; type: functional; details: NCI-H1299, 144 h
[7] = system: ZR-75-1; experiment: Antiproliferative activity against human ZR-75-1 cells assessed as inhibition of cell proliferation incubated for 3 days by CellTiter-Glo Luminescent Cell Viability Assay; type: functional, cell-based; details: ZR-75-1, 72 h; method in brief: as §1
[8] = biological target: Ribosomal protein S6 kinase alpha-2 (Homo sapiens, UniProt Q15349); experiment: Inhibition of human RSK3 in presence of ATP relative to control; details: concentration not given here
Chain of Ribosomal protein S6 kinase alpha-2 (Q15349 whole entry): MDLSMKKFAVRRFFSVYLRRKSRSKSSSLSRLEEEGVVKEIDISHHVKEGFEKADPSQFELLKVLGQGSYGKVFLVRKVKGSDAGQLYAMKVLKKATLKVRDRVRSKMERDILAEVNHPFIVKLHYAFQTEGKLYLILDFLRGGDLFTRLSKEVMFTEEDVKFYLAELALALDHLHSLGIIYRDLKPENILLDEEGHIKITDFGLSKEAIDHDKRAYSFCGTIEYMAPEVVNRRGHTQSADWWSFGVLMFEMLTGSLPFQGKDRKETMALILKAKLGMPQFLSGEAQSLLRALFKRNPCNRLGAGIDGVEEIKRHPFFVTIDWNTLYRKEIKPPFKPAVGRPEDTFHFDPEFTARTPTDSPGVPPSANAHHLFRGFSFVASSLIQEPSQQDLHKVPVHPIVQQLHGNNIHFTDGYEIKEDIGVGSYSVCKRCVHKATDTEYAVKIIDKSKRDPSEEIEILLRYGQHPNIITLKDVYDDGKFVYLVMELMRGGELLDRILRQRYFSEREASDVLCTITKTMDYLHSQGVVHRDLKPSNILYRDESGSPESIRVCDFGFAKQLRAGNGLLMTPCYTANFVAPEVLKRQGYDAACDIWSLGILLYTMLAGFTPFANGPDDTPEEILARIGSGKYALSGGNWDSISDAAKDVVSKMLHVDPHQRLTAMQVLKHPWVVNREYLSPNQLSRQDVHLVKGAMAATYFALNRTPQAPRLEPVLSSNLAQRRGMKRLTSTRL

[9] = biological target: Ribosomal protein S6 kinase alpha-3 (Homo sapiens, UniProt P51812); experiment: Inhibition of human RSK2 assessed as inhibition constant in presence of ATP
Chain of Ribosomal protein S6 kinase alpha-3 (P51812 whole entry): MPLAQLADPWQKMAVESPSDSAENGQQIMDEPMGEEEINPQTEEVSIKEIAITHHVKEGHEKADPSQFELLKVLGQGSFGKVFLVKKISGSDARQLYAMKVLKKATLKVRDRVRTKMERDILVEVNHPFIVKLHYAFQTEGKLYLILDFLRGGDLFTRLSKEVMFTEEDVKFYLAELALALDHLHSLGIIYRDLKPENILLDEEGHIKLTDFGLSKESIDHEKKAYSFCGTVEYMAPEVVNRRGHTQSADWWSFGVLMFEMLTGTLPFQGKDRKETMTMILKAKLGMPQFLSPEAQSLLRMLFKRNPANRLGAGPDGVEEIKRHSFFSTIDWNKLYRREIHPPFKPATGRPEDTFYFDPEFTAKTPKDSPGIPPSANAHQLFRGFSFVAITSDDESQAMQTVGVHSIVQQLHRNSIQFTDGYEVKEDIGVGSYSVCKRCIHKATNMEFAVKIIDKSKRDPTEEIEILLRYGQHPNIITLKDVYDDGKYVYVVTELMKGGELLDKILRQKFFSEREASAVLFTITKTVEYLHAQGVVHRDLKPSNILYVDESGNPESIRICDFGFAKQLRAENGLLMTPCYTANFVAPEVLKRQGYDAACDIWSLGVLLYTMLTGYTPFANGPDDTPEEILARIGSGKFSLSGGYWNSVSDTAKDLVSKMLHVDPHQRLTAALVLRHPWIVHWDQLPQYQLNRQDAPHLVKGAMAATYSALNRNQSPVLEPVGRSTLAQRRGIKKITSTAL

[10] = biological target: Tyrosine-protein kinase Yes (Homo sapiens, UniProt P07947); experiment: Inhibition of human YES1 assessed as inhibition constant in presence of ATP
Chain of Tyrosine-protein kinase Yes (P07947 whole entry): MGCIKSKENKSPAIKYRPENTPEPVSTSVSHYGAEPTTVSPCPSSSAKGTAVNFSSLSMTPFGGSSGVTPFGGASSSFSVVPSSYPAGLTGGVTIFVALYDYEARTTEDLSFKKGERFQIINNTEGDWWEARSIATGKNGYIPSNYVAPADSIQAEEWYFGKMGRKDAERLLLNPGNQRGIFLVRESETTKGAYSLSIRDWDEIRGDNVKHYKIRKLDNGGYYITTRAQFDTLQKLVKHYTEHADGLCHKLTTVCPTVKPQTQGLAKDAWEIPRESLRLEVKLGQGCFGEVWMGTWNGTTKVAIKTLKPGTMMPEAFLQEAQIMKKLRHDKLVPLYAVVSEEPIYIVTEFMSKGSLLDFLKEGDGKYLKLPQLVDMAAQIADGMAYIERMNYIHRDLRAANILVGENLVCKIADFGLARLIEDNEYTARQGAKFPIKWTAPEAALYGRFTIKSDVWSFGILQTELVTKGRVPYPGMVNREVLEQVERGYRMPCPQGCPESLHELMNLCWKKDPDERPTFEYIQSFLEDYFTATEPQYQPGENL

[11] = biological target: High affinity nerve growth factor receptor (Homo sapiens, UniProt P04629); experiment: Inhibition of human TRKa in presence of ATP by cellular assay
Chain of High affinity nerve growth factor receptor (P04629 whole entry): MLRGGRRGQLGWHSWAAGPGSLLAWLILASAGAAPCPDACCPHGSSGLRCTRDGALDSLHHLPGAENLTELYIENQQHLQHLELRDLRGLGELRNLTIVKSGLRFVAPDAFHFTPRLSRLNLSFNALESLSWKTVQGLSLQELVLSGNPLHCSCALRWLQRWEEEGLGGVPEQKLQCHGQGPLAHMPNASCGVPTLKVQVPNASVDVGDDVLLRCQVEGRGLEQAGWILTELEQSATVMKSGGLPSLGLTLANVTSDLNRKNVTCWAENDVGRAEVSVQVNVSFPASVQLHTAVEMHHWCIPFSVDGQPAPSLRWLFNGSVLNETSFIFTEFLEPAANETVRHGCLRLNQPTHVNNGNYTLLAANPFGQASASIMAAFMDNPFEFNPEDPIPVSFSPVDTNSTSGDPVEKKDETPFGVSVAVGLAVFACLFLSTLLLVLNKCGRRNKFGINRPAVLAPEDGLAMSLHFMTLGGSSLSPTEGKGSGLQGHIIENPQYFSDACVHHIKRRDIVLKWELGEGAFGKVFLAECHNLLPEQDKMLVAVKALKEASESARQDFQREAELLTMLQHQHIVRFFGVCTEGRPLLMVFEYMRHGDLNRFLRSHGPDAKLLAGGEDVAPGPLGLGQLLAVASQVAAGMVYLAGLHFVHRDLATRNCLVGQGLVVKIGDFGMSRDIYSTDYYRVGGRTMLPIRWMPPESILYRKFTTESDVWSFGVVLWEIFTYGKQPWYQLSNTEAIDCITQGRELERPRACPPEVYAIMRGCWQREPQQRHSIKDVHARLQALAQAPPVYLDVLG

[12] = biological target: RAC-gamma serine/threonine-protein kinase (Homo sapiens, UniProt Q9Y243); experiment: Inhibition of human AKT3 in presence of ATP by cellular assay
Chain of RAC-gamma serine/threonine-protein kinase (Q9Y243 whole entry, the tested form may be a part): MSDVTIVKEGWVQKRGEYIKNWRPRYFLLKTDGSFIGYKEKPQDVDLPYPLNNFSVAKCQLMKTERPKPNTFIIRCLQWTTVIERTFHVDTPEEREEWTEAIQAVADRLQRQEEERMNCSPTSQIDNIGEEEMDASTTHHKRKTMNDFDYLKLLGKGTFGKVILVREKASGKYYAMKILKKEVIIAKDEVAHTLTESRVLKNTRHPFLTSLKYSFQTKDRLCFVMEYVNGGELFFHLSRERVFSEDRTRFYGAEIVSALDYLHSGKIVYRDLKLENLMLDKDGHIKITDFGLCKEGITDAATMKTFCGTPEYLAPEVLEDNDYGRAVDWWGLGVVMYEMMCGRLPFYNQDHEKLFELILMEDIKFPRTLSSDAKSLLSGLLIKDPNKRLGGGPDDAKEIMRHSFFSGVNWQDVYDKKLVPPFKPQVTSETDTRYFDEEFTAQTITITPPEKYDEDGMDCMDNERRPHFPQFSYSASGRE

[13] = biological target: Tumour suppressor p53/oncoprotein Mdm2 (Homo sapiens, UniProt P04637+Q00987); experiment: Inhibition of YFP/YFP variant coding sequence fused p53/Mdm2 (unknown origin) expressed in HEK293 cells incubated for 8 to 24 hrs by fluorescence based analysis; type: cell-based
Chain of Tumour suppressor p53/oncoprotein Mdm2 (P04637 whole entry, looked up, stated change not applied, the tested form may be a part): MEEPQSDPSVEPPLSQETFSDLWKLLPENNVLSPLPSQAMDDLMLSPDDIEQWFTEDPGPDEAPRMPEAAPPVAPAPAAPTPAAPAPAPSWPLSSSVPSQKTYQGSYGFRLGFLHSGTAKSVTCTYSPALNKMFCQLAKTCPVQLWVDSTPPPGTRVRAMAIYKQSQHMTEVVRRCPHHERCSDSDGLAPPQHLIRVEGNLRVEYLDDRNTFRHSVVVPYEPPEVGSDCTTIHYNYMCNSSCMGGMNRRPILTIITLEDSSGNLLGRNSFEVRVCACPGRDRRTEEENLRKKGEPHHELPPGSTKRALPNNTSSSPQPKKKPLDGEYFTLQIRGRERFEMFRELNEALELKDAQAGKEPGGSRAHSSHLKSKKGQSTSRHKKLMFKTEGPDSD
Chain of Tumour suppressor p53/oncoprotein Mdm2 (Q00987 whole entry, looked up, stated change not applied, the tested form may be a part): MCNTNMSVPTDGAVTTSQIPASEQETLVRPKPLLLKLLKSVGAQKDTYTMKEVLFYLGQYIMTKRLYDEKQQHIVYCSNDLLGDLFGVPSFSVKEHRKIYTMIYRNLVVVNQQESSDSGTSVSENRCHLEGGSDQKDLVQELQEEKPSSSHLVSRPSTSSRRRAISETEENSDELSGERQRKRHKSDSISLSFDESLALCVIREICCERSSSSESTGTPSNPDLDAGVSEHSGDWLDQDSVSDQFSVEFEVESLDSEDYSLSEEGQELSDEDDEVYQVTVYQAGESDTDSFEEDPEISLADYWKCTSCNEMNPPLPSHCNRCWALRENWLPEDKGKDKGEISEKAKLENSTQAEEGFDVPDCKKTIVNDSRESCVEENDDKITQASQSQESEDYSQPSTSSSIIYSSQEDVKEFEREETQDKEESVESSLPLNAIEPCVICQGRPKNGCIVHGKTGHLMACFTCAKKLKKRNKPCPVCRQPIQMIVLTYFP

[14] = system: HCT-116; experiment: Antitumor activity against human HCT-116 cells xenografted in nude mouse assessed as tumor growth inhibition at 15 mg/kg, po administered twice daily for 9 to 18 days relative to control; type: functional; details: time 9-18 day, read-out: TGI
[15] = system: M24met; experiment: Antitumor activity against human M24met cells xenografted in nude mouse assessed as tumor growth inhibition at 15 mg/kg, po administered once daily for 9 to 18 days relative to control; type: functional; details: time 9-18 day, read-out: TGI
[16] = system: HCT-116; experiment: Antitumor activity against human HCT-116 cells xenografted in nude mouse assessed as tumor growth inhibition at 3.3 mg/kg administered via pump for 9 days relative to control; type: functional; details: HCT-116, 216 h, time 9 day, read-out: TGI
[17] = system: HCT-116; experiment: Antitumor activity against human HCT-116 cells xenografted in nude mouse assessed as reduction in Ki67 at 15 to 25 mg/kg administered orally twice daily by immunohistochemical analysis; type: functional, organism-based; details: dose 15-25 mg/kg, route po, time 3-6 day, TDE = time-dependent effect
[18] = system: HCT-116; experiment: Antitumor activity against human HCT-116 cells xenografted in nude mouse assessed as increase in caspase 3 activation at 15 to 25 mg/kg, po administered twice daily for 6 days by immunohistochemical analysis; type: functional, organism-based; details: dose 15-25 mg/kg, time 6.0 day
Method in brief: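 HCT116 cells (2 × 10^6 in 0.15 mL 1:1 Matrigel:PBS) were implanted s.c. in nude mice. At 300–350 mm3, mice were randomized into groups of five and dosed orally twice daily with vehicle, 15 or 25 mg/kg. Tumors were harvested on days 2, 3 and 6, paraformaldehyde-fixed and IHC-stained for caspase 3 (1:200). Three serial sections were scored 0–4 (0 = <2% to 4 = >7% positive cells).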

[19] = system: HCT-116; experiment: Antitumor activity against human HCT-116 cells xenografted in nude mouse assessed as reduction in GSK3beta phosphorylation at S21 residue at 15 to 150 mg/kg/day administered via pump for 18 hrs by Reverse-Phase protein array analysis; type: functional, organism-based; details: dose 15-150 mg/kg/day
[20] = biological target: Serine/threonine-protein kinase PAK 4 (Homo sapiens, UniProt O96013)
Chain of Serine/threonine-protein kinase PAK 4 (O96013 whole entry, looked up): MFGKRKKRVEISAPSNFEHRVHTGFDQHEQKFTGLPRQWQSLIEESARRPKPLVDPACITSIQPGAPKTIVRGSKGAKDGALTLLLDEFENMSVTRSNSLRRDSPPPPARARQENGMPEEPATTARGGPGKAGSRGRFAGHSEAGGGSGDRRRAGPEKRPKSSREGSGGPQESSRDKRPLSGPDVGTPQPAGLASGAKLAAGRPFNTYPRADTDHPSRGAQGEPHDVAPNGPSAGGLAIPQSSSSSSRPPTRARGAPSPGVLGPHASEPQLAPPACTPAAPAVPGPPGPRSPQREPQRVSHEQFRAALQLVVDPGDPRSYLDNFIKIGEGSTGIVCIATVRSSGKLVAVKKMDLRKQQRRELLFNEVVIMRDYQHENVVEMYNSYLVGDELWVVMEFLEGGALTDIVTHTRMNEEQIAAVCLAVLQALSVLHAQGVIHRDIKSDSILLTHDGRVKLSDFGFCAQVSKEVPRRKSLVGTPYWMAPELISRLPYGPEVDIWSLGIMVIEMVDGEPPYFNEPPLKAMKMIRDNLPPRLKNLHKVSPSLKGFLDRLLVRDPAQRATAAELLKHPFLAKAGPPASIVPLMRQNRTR

IC50 [2]: 5.5 nM | IC50 [3]: 9.3 nM | IC50 [4]: 11 nM | IC50 [5]: 12 nM | IC50 [6]: 7 nM | inhibition [8]: 98% | Ki [9]: 5 nM | Ki [10]: 43 nM | IC50 [11]: 2410 nM | IC50 [12]: 3600 nM | IC50 [13]: 5.6 nM | T1/2 [20]: 1.13 min
SMILES: Cc1nc(Nc2n[nH]c3c2CN(C(=O)N[C@H](CN(C)C)c2ccccc2)C3(C)C)c2sccc2n1 [PF-03758309]
IC50 [1]: 1.8 nM | IC50 [7]: 0.49 nM | inhibition in vivo at 15 mg/kg [14]: 79% | inhibition in vivo at 15 mg/kg [15]: 72% | inhibition in vivo at 3.3 mg/kg [16]: 114% | Activity [17]: Tde | Activity [18]: Active | Activity [19]: Active
